Experimental data from ChEMBL document CHEMBL1122457, “Derivatives of beta-adrenergic antagonists. N-Nitrosopropranolol and N-hydroxypropranolol and its aldonitrone” (J Med Chem, 1983).

Tests used:
[1] = species: Rattus norvegicus; assay: Mutagenic activity (Ames Salmonella Test) in the presence of rat liver S-9 fraction in TA-100 strain; type: functional
Outline: (§1)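 Liver 9000g supernatant (1.0 mg protein, PBS-diluted, filtered) plus NADPH (1 mg/plate) went into histidine/biotin-supplemented top agar with overnight TA-98 or TA-100 culture. Compound in Me2SO was added last, with Me2SO as control. His+ revertants were counted after 40 h at 37 °C in the dark, averaging ≥2 plates.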

[2] = species: Rattus norvegicus; assay: Mutagenic activity (Ames Salmonella Test) in the presence of rat liver S-9 fraction in TA-100 strain at a conc. of 1000 ug; type: functional; outline: as §1
[3] = species: Rattus norvegicus; assay: Mutagenic activity (Ames Salmonella Test) in the presence of rat liver S-9 fraction in TA-98 strain; type: functional; outline: as §1
[4] = species: Rattus norvegicus; assay: Mutagenic activity (Ames Salmonella Test) in the presence of rat liver S-9 fraction in TA-98 strain at a conc. of 1000 ug; type: functional
Outline: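 Plate-incorporation reversion assay in TA-98 from an overnight nutrient-broth culture (2–3 × 10⁹ bacteria/mL). The compound is in Me₂SO, added last to top agar at 45 °C. NADPH 1 mg/plate. His⁺ revertants are counted after 40 h at 37 °C in the dark.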

[5] = species: Rattus norvegicus; assay: Toxicity (Ames Salmonella Test) in the presence of rat liver S-9 fraction in TA-100 strain (4*10e6 dilution); type: organism-based
Outline: (§2)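 TA-100 bacteria are exposed to varying compound concentrations for 30 min at 37 °C. They are then diluted to about 10³ bacteria/mL and plated on histidine-enriched (4.5 mM) agar. Surviving colonies are counted.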

[6] = species: Rattus norvegicus; assay: Toxicity (Ames Salmonella Test) in the presence of rat liver S-9 fraction in TA-100 strain (4*10e7 dilution); type: organism-based; outline: as §2
[7] = species: Rattus norvegicus; assay: Toxicity (Ames Salmonella Test) in the presence of rat liver S-9 fraction in TA-100 strain at a conc. of 1000 ug (4*10e6 dilution); type: organism-based; outline: as §2
[8] = species: Rattus norvegicus; assay: Mutagenic activity (Ames Salmonella Test) in the presence of rat liver S-9 fraction in TA-100 strain at a conc. of 500 ug; type: functional
Outline: as §1, with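 “Male Sprague-Dawley rats received Arochlor 1254 (500 mg/kg in corn oil) and were killed 48 h later. Liver” for “Liver”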

[9] = species: Rattus norvegicus; assay: Mutagenic activity (Ames Salmonella Test) in the presence of rat liver S-9 fraction in TA-98 strain at a conc. of 500 ug; type: functional
Outline: as §1, with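 “Male Sprague-Dawley rats received Arochlor 1254 (500 mg/kg in corn oil) and were killed 48 h later. Liver” for “Liver”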

[10] = species: Rattus norvegicus; assay: Toxicity (Ames Salmonella Test) in the presence of rat liver S-9 fraction in TA-100 strain at a conc. of 500 ug (4*10e6 dilution); type: organism-based; outline: as §2
[11] = species: Rattus norvegicus; assay: Toxicity (Ames Salmonella Test) in the presence of rat liver S-9 fraction in TA-100 strain at a conc. of 500 ug (4*10e7 dilution); type: organism-based; outline: as §2
[12] = species: Rattus norvegicus; assay: Mutagenic activity (Ames Salmonella Test) in the presence of rat liver S-9 fraction in TA-98 strain at aconc. of 1000 ug; type: functional
Outline: as §1, with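 “Male Sprague-Dawley rats received Arochlor 1254 (500 mg/kg in corn oil) and were killed 48 h later. Liver” for “Liver”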

SMILES | Mutagenicity [1] | Mutagenicity [2] | Mutagenicity [3] | Mutagenicity [4] | Toxicity [5] | Toxicity [6] | Toxicity [7] | Mutagenicity [8] | Mutagenicity [9] | Toxicity [10] | Toxicity [11] | Mutagenicity [12]
CC(C)N(CC(O)COc1cccc2ccccc12)N=O (stereo unspecified) | 137 | 131 | 14 | 13 | 255 | 25 | – | – | – | – | – | –
Br.CC(C)N(O)CC(O)COc1cccc2ccccc12 (stereo unspecified) | – | 134 | – | 8 | – | – | 183 | 117 | 12 | 265 | 28 | –
CC(C)/[N+]([O-])=C/C(O)COc1cccc2ccccc12 (stereo unspecified) | 162 | – | 18 | – | 232 | – | – | – | – | – | – | –
CC(C)N(O)CC(O)COc1cccc2ccccc12.O=C(O)C(=O)O (stereo unspecified) | 143 | 61 | 18 | – | 165 | 18 | 60 | – | – | – | – | 20
CC(C)NO [ISOPROPYLHYDROXYLAMINE] | 150 | – | 18 | – | 230 | – | – | – | – | – | – | –
